PTEN del growth = growth suppressors of cells with PTEN tumor suppressor deletion | HCT116 PTEN-null viability, CellTiter-Glo, 60 h; active compounds read low | viability, % at 10 µM | hit rate 1.2% among 140,000 | AID 827;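 active = viability at or below a set limit, 4 SD under the median of all tested compounds, cut at about 3.7% in these data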;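 also: PTEN knockout HCT116 line with beta catenin targeted HCT116 as companion control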
HUVEC inhibit = inhibitors of human endothelial cell proliferation. HUVEC proliferation, CellTiter-Glo luminescence, 72 h; active compounds read low. viability, % at 10 µM (by protocol). hit rate 1.1% among 86,000. AID 648;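 active = viability at or below 30%; inactive = viability above 30%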;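 also: 100% = median luminescence of DMSO-only cell control wells on each plate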
Fibroblast inh = blocks proliferation of human lung fibroblasts | hit rate 1.1% among 85,000 | AID 719 | LL 47 human lung fibroblast viability, ATP luminescence; active compounds read low | viability, % at 10 µM;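 active = viability at or below 50% in the single dose screen; inactive = viability above 50%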;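 also: compound exposure lasted 72 h before the ATP readout; 100% = median luminescence of untreated cell-only wells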
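Signal: luminescent ATP detection, CellTiter-Glo; assay system: LL 47 human lung fibroblasts; input: 1,150 cells/well; incubation: overnight cell rest, 72 h compound treatment at 37 °C; measure: % viability versus median cells-only luminescence; medium: IMEM growth medium with 15% fetal bovine serum; dosing: compound addition at 0.1% DMSO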
H69AR growth 86K = blocks growth of human H69AR lung tumor cells. H69AR lung tumor viability, ATP luminescence, 72 h; active compounds read low. viability, % at 10 µM. hit rate 6% among 85,000;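 active = viability at or below 40%; inactive = viability above 40%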;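 also: multidrug resistant small cell line overexpressing MRP-1 efflux transporter; 100% = mean luminescence of untreated control wells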
bCat KO growth = beta-catenin-lacking colon tumor cell growth suppression; hit rate 1.5% among 140,000; viability, % at 10 µM; AID 818; HCT116 beta-catenin knockout viability, CellTiter-Glo, 60 h; active compounds read low;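 active = viability at or under a set limit, the compound median less 4 SD, cut at about 6% in these data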;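 also: 0% = Hyamine 1622 control at 20 µM and 100% = untreated cell control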
* hit, by the source's call; . = no result given. The entries come from a sample that favours hits as a whole.

SMILES	PTEN del growth	HUVEC inhibit	Fibroblast inh	H69AR growth 86K	bCat KO growth
CC(Sc1nc2cc(Cl)ccc2s1)C(=O)Nc1cccc(S(=O)(=O)N2CCOCC2)c1 (stereo not given)	78.6	.	.	.	75.0
O=Cc1ccc2noc(-c3ccc(Cl)cc3)c2c1	23.1	80.5	104.9	38.5*	31.3
COc1cc2cc(CN(C(=O)NC3CCCCC3)C3CCCC3)c(=O)[nH]c2cc1OC	82.0	89.2	94.2	76.9	83.1
CCc1ccc2nc(NC(=O)c3cc(C)on3)sc2c1	24.5	70.8	74.9	17.3*	31.2
C=CCc1c(C)nn(CC(=O)O)c1-c1ccccc1	94.2	95.3	99.2	93.0	84.8
COc1ccc(-n2ncc3c(N4CCN(c5cc(C)ccc5C)CC4)ncnc32)cc1	67.3	67.2	89.0	64.2	62.1
COC(=O)c1ccc(N2CCCCC2)c(NS(=O)(=O)c2ccc(C)cc2)c1	52.7	89.8	100.8	76.7	34.7
CCCN1C(=O)c2cc(C(=O)NCCc3cccc(C)c3)ccc2C1O (stereo not given)	106.4	100.3	95.6	130.7	99.9
Cc1cccc(N2CN(Cc3ccco3)CNC2=S)c1C	92.8	.	.	.	92.4
CC1(C)CC(=O)CC(C2(O)C(=O)N(Cc3ccccc3)c3ccccc32)O1 (stereo not given)	9.9	94.5	102.6	28.5*	11.1
Fc1ccc(COc2ccc(/C=N/n3cnnc3)cc2)cc1	82.6	112.2	104.8	88.2	89.6
CC(C)(C)C(C(Oc1ccc(Cl)cc1)n1cncn1)n1nnnc1C(c1cccc(Cl)c1)N1CCCCC1 (stereo not given)	14.8	54.6	96.5	12.2*	5.7*
Cc1cccc2c1NC(=O)/C2=C\C(=O)c1cccs1	2.2*	28.6*	6.1*	2.1*	4.9*
O=C(CSc1cccc[n+]1[O-])c1cc2ccccc2o1	2.7*	109.0	93.5	53.6	4.7*
COc1ccccc1/C=C/C(=O)c1ccc(Cl)cc1	14.5	.	.	.	25.1
Cc1ccc(NCN2C(=O)C3CC=CCC3C2=O)cc1 (stereo not given)	95.7	93.9	103.3	86.5	102.4
CCN(CCO)Cc1csc2ccc(Br)cc12	84.1	.	.	.	86.5
Cc1cc(NCCCN2CCOCC2)n2nc(C)c(-c3ccccc3)c2n1	80.0	94.2	100.2	22.2*	67.4
O=C(Nc1ccc(N2CCOCC2)c(Cl)c1)c1cc(F)c(F)cc1Cl	58.0	97.3	104.9	71.6	65.1
CCCCCCOC(=O)C(C#N)c1nc2ccccc2nc1N1CCN(C)CC1 (stereo not given)	24.6	5.8*	85.3	3.6*	21.6
O=C(Nc1ccc(N2CCOCC2)cc1)c1cccc(S(=O)(=O)N2CCC(Cc3ccccc3)CC2)c1	68.4	97.4	88.4	81.1	69.3
CCOC(=O)N1CCC(n2c(=S)[nH]c3cc(OCC)c(OCC)cc3c2=O)CC1	84.4	27.5*	12.2*	22.3*	86.4
CCc1ccc(-c2nc(C(N)=O)c3[nH]c(=O)n(-c4ccccc4OC)c3n2)cc1	26.0	38.8	37.3*	16.4*	39.2
COc1ccc(-n2ncc3c(N4CCN(c5cccc(C)c5C)CC4)ncnc32)cc1	.	18.3*	23.8*	7.1*	.
C=CCNC(=O)/C(C#N)=C/c1ccc(OS(=O)(=O)c2ccc(C)cc2)c(OC)c1	14.4	.	.	.	27.3
SMILES	PTEN del growth	HUVEC inhibit	Fibroblast inh	H69AR growth 86K	bCat KO growth
O=C(NCc1cccs1)C1CCCN(S(=O)(=O)c2cnc[nH]2)C1 (stereo not given)	99.9	98.7	91.1	103.2	100.9
O=C1CCc2cc(S(=O)(=O)N3CCC(C(=O)NC4CCCCCCC4)CC3)ccc2N1	98.0	87.7	94.2	89.2	88.6
O=C(Cn1nnc(-c2cccs2)n1)N1c2ccccc2Sc2ccc(C(F)(F)F)cc21	68.8	94.4	109.2	100.9	72.4
CCOC(=O)c1cc2sccc2n1CC(=O)Nc1ccc2c(c1)OCCO2	80.6	94.1	91.5	38.4*	92.8
COC(=O)c1cc(=O)n(Cc2ccc3c(c2)OCO3)c(=Nc2ccc(F)cc2)s1	15.5	60.2	85.3	7.9*	27.0
CCc1ccc2c(c1)cc(CN(C(=S)Nc1ccc(Cl)cc1)C1CC1)c1nnnn12	75.3	.	.	.	72.2
CCCCn1c(N)c(-c2nc3ccccc3o2)c2c([N+](=O)[O-])nn(C)c(=O)c21	91.6	.	.	.	83.3
N#C/C(=C\c1ccc(Sc2nc3ccccc3[nH]2)o1)c1ccccc1	68.4	53.1	87.5	32.6*	60.9
COc1ccc(C2OC34CCCCC3C(C#N)(C#N)C2(C#N)C(=N)O4)cc1 (stereo not given)	90.8	96.0	89.7	34.0*	92.8
Cc1ccc(C(=O)NCCSc2c(C)[nH]c3ccccc23)cc1[N+](=O)[O-]	49.4	.	.	.	44.2
Cc1ccccc1OCc1nc2ccccc2c(=O)n1NC(=O)c1ccco1	99.4	90.6	98.1	94.5	106.8
COc1cc2cc(/C=C/C(=O)c3ccco3)c(Cl)nc2cc1OC	7.6	68.1	86.0	7.9*	17.9
CN(C)CCCNC(=O)c1ccc(-c2nc(-c3ccc(Cl)cc3)cs2)cc1	1.5*	.	.	.	1.3*
N#Cc1nc(-c2cccc3ccccc23)oc1NCCN1CCCCC1	47.4	5.1*	52.9	12.6*	56.7
CCN(CC)S(=O)(=O)c1cc(C(=O)n2cccn2)c(Cl)cc1Cl	94.2	101.1	103.5	92.8	91.3
O=C(NN1CCOCC1)c1cc(-c2ccc(Cl)c(Cl)c2)nc2ccccc12	81.7	.	.	.	86.3
CC(=O)O[C@@]12CO[C@@H]1C[C@H](O)[C@@]1(C)C(=O)[C@H](O)C3=C(C)[C@@H](OC(=O)[C@H](O)[C@@H](NC(=O)OC(C)(C)C)c4ccccc4)C[C@](O)([C@@H](OC(=O)c4ccccc4)[C@H]21)C3(C)C	.	59.1	61.3	22.9*	.
O=C(CN1CCOCC1)N1CCN(S(=O)(=O)c2ccccc2)C1c1ccccc1 (stereo not given)	87.9	98.4	91.0	61.1	83.7
CCn1c(Cc2cccc3ccccc23)nnc1SCC(=O)Nc1nccs1	84.4	97.3	94.5	60.4	90.1
C=C(C(=O)c1ccccc1)C(C)CC(=O)c1ccccc1 (stereo not given)	1.5*	.	.	.	2.1*
COc1ccc(C)cc1N1C(=N)/C(=C2/Nc3ccccc3S2)C(c2ccccc2)C1=O (stereo not given)	1.7*	.	.	.	1.6*
CCOc1ccc(Br)cc1C1C(C(=O)OC)=C(N)Oc2cc(N(C)C)ccc21 (stereo not given)	14.2	45.8	57.2	25.4*	17.1
CCc1ccc(N(C(=O)c2snc(C(N)=O)c2N)C(C(=O)NCCC(C)C)c2c[nH]c3ccccc23)cc1 (stereo not given)	46.8	.	.	.	60.8
O=C(O)c1cc(-c2ccc3c(c2)OCO3)nc2ccccc12	101.9	94.1	93.5	93.9	88.4
CCOC(=O)Cc1cc(=O)n2[nH]c(-c3ccccc3)cc2n1	91.7	92.7	100.0	106.7	90.8
CCN(CC)c1ncnnc1-c1ccccc1	104.4	.	.	.	91.3
CCCCC(CC)C(=O)NCCCN1CCN(CCCNC(=O)C(CC)CCCC)CC1 (stereo not given)	87.7	77.8	90.7	100.6	100.9
COc1cc2c(cc1OC)C(C1C(=O)CCCC1=O)N(C(=O)CCl)CC2 (stereo not given)	98.6	.	.	.	93.9

Source: PubChem BioAssay (SRMLSC)
